From PubChem BioAssay
FLuc inhib CS – counter-screen for luciferase assay inhibitors: firefly luciferase inhibition; actives 1.5% (n = 200,000); ATPLite firefly luciferase biochemical luminescence, 10 min; inhibition, % at 10 µM;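 active = inhibition above about 50% when tested at 10 µM, limit read from the data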
Target sequence (P08659 whole entry, looked up): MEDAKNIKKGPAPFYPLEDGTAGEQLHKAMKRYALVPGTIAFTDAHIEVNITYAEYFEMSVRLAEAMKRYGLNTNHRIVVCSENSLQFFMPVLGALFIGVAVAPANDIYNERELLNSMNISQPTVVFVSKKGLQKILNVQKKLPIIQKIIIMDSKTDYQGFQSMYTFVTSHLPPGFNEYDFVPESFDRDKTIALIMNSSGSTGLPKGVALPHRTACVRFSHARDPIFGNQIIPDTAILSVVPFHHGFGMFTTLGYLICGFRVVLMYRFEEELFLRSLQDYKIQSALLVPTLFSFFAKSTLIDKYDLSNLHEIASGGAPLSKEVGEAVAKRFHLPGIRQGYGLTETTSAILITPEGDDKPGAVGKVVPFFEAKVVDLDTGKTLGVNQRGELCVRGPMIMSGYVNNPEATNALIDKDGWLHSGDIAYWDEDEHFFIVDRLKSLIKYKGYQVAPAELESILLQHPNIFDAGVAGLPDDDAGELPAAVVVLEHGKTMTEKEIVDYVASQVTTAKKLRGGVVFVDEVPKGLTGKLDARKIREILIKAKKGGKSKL
HSP90 inh – inhibitors of HSP90 luciferase refolding in rabbit reticulocyte lysate; luciferase refolding luminescence, 3 h; inhibition, % at 5.6 µM; actives 0.91% (n = 290,000); AID 1789;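 active = inhibition above the screen-wide mean plus 3 SD, computed separately per campaign, cut at about 16% in these data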;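 note: 0% = DMSO wells and 100% = 60 µM geldanamycin wells; inhibitors lower the luminescence because luciferase stays unfolded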
C8 TRAIL sens – caspase-8 TRAIL sensitization; inhibition (viability loss, TRAIL sensitization), % at 10 µM; actives 1% (n = 360,000); NB7+C8 cells + TRAIL, ATPlite viability luminescence;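 active = compounds causing at least 50% loss of cell viability in the single-dose screen, relative to plate controls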
STAT3 blocker – reduces IL-6 driven STAT3 reporter signal; actives 0.89% (n = 190,000); inhibition, % at 5.5 µM; U3A cells, IL-6 STAT3-luciferase reporter, luminescence; host cell line lacks STAT1;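 active = inhibition above the mean inhibition across all screened compounds plus 3 SD, cut at about 44% in these data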;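 note: 0% = DMSO only wells and 100% = 100 µM nifuroxazide control wells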
FLuc stim CS – firefly luciferase counter-screen for stimulation assays. P08659. ATPlite luciferase biochemical, luminescence, 10 min; 0 = ATP-free wells, 1 = DMSO control. activation factor at 10 µM. 200,000 tested, under 10 active;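 active = luciferase activation factor, scaled between plate controls, of at least 2 with compound at 10 µM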
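Assay system: Luciferase/luciferin detection reagent, cell-free biochemical luciferase assay / Also added: ATP substrate / Schedule: 10 min at ambient temperature / Measured by: luminescence measurement of luciferase light output / Benchmarks: low control with PBS replacing ATP, high control enzyme plus ATP without compound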
PPC-1+TRAIL kill – compounds killing PPC-1 cancer cells with TRAIL present (potentiator screen, no TRAIL-free arm); PPC-1 cells + TRAIL, ATPLite viability luminescence; cell killing (% activity), % at 4 µM or 5 µM; actives 0.41% (n = 220,000);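 active = cell killing above 50% in the first pass at 4 µM, then a duplicate retest at 5 µM averaging 50% or more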;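 note: plate controls were cells with TRAIL plus DMSO for no effect and medium-only wells lacking cells for full effect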
* = called active by the depositor; / = no result shown. Most compounds without a hit are left out; they make up all but 2.2% or so of the library.

SMILES	FLuc inhib CS	HSP90 inh	C8 TRAIL sens	STAT3 blocker	FLuc stim CS	PPC-1+TRAIL kill
Cc1ccnc(NC(=O)c2ccc(OCC3CCCO3)cc2)c1 (configuration not stated)	/	/	90.8*	/	/	/
COC(=O)CC(NC(=O)c1ccc(C)cc1)c1ccc2c(c1)OCO2 (configuration not stated)	-2.1	-0.7	-9.2	-3.7	1	8.9
Cc1ccc(S(=O)(=O)N2CCN(C(=O)CCn3cncn3)CC2)cc1C	/	-5.0	0.6	/	/	/
O=C(NCc1ccccc1CN1CCCC1)c1cccc(N2CCCC2=O)c1	/	/	-3.7	/	/	/
CN1CCN(c2ccc(CNC(=O)c3cc4ccccc4o3)cc2)CC1	/	-1.5	7.0	/	/	6.4
CCCNc1ncnc2c1cnn2-c1ccc(OC)cc1	43.1	9.4	/	33.7	0.6	/
COc1ccccc1N1CCN(c2ccc3ccccc3n2)CC1	/	12.6	48.0*	/	/	/
COc1cc(OC)cc(-c2cc3ccc(OC)cc3cn2)c1	/	/	82.8*	/	/	/
C=C(C)CSc1nnc2n(Cc3ccccc3)c(=O)c3c4c(sc3n12)CCC4	-3.1	-3.2	85.0*	1.1	1	9.2
COc1ccc(C(=O)Nc2nc3cc4c(cc3s2)OCO4)c(OC)c1	/	-2.4	51.0*	/	/	34.1
CCN(CC)c1ccc(N)cc1	/	/	60.4*	/	/	/
Cc1ccc(/C=N/Nc2nc3ccccc3s2)o1	60.3*	4.4	43.4	-2.3	0.4	1.5
COc1cc(OC)cc(C(=O)Nc2nc3ccccc3[nH]2)c1	31.4	-4.1	52.6*	5.1	0.7	21.6
Cc1ccc(CNC(=O)CSc2ncc(C(=O)Nc3ccccc3)c(=O)n2C)cc1	/	/	2.9	/	/	/
COc1ccc(NC(=O)Nc2ccccc2C(N)=O)cc1	83.9*	11.5	-2.0	11.9	0.2	-1.7
CC(=O)NC1(C(F)(F)F)NC(=O)N(c2ccc(F)cc2)C1=O (configuration not stated)	-11.6	-0.4	-0.3	5.3	1.1	4.9
COc1ccc(C(=O)Nc2cc(C)c(NC(=O)c3ccccn3)cn2)cc1	/	1.4	68.8*	/	/	/
Cc1cccc(C)c1NC(=O)CC(NCCc1ccccc1)C(=O)O (configuration not stated)	-6.3	1.0	-3.1	11.6	1.1	27.9
O/C(=C\c1nc2ccccc2nc1/C=C(\O)c1ccccc1)c1ccccc1	73.2*	2.4	-3.9	-39.4	0.3	13.4
Cc1occc1C(=O)N/N=C/c1ccc(-c2ccccc2)cc1	/	45.3*	35.3	/	/	/
O=C(O)C1Sc2[nH]c(=O)sc2C2c3ccc(O)cc3OC(=O)C12 (configuration not stated)	-3.1	-1.0	-3.6	-8.1	1	-1.1
COc1ccc(C(=O)Nc2ccccc2C(=O)Nc2cccnc2)cc1	/	-4.1	53.0*	/	/	/
N/C(=N\OCc1ccc([N+](=O)[O-])cc1)c1ccncc1	54.9*	0.4	25.4	0.9	0.5	17.2
CCN(CC(=O)Nc1c(F)cccc1F)C(=O)c1ccc(C#N)cc1	/	3.5	6.4	/	/	/
COc1cccc(NC(=O)COC(=O)C2CC2)c1	/	/	0.8	/	/	/
SMILES	FLuc inhib CS	HSP90 inh	C8 TRAIL sens	STAT3 blocker	FLuc stim CS	PPC-1+TRAIL kill
Cc1cc(Cl)c(S(N)(=O)=O)cc1OCC(=O)NC1CCCCC1	/	4.5	-5.6	/	/	/
COc1ccc(C(=O)NNC(=S)Nc2ccccc2)cc1	57.1*	-1.8	26.8	-16.3	0.4	21.6
COc1ccc(NC(=O)c2cc3ccccc3o2)cc1OC	/	0.1	7.3	/	/	/
COc1ccc(C(=O)N=c2sc3ccccc3n2C)cc1	69.1*	-3.9	42.3	-39.8	0.3	41.4
COc1ccc(-c2nc(N/N=C(\C)c3ccc(O)cc3)c3ccccc3n2)cc1	/	2.6	59.3*	/	/	44.5
O=C(NCc1cc(C(F)(F)F)ccc1Cl)c1cccc2c1C(=O)c1ccc(N3CCC(N4CCCCC4)CC3)cc1S2(=O)=O	/	/	95.5*	/	/	/
COc1ccc(C(=O)Nc2ccccc2C(=O)Nc2cc(C)ccn2)cc1	/	0.4	68.0*	/	/	/
COc1ccc(NC2=Nc3ccccc3N3C2=Nc2c(c(C)nn2-c2ccc(C)cc2)C3c2cccnc2)cc1 (configuration not stated)	-1.3	-3.9	-6.7	2.8	1	10.8
CCOc1ccc(C(=O)C(CCC(CN(C)C)C(=O)c2ccc(OCC)cc2)CN(C)C)cc1 (configuration not stated)	-4.2	-0.2	-3.0	17.7	1	31.6
Cc1[nH]nc(C(F)(F)F)c1N=NN1CCOCC1	/	/	77.6*	/	/	/
O=C(NCc1ccccc1)c1noc2c1CCCCC2	4.9	3.3	-0.5	-12.3	1	19.1
C/C(=N\Nc1ccc(Cl)c(C(=O)O)c1)c1cccc2ccccc12	/	1.9	13.4	/	/	/
CCn1c(SCC(=O)c2[nH]c(C)c(C(C)=O)c2C)nnc1-c1cccs1	-6.7	-0.1	5.1	30.0	1.1	12.5
CC(C)n1c(/C=C/c2ccccc2)nc2ccccc21	70.5*	3.1	51.6*	9.3	0.3	32.7
CC(=O)Nc1cc(-c2ccccc2)ccc1O	-0.6	0.5	-10.3	7.0	1	21.1
Cc1ccc(C(=O)Nc2ccc(Cl)cc2C(F)(F)F)c(Cl)c1	26.3	4.1	14.0	6.0	0.7	7.2
N/C(=N\OC(=O)CCC1CCCCC1)c1cccnc1	62.8*	-0.6	-0.9	5.8	0.4	0.6
O=C(Nc1ccccc1)c1ccc2c(c1)OCCO2	64.9*	4.8	33.5	27.9	0.4	46.4
Cc1cc(C(=O)Cn2nc(C(=O)O)c3ccccc3c2=O)c(C)n1CCc1ccc(F)cc1	/	3.6	18.9	/	/	-19.4
Cc1ccc(OCC(=O)Nc2ccccc2C(N)=O)cc1	/	-1.6	52.2*	/	/	/
Cc1ccc(-n2c(C)cc(C(=O)COC(=O)c3ccc[nH]c3=O)c2C)cc1C	64.8*	-1.9	37.3	-8.6	0.4	26.4
c1ccc2oc(-c3ccc4nc[nH]c4c3)nc2c1	67.9*	6.1	36.8	9.2	0.3	24.2
O=C(N/N=C\c1ccncc1)c1ccccc1O	68.8*	1.8	28.7	19.0	0.3	-0.3
COc1cc2c(cc1OC)C(C1C(=O)CC(C)(C)CC1=O)N(C(=O)CCl)CC2 (configuration not stated)	-5.5	1.2	-10.8	-4.8	1.1	11.5
COc1ccc(CC(=O)N2CCCC2)c(OC)c1	/	-2.4	-6.5	/	/	/
O=C1/C(=C\c2ccc([N+](=O)[O-])cc2)CCc2ccccc21	80.9*	2.2	78.1*	-1.3	0.2	40.8
